According to ChEMBL document CHEMBL4229344 (Eur J Med Chem, 2018):
The source made the active and inactive calls. The rule behind the calls is not given here.

What was measured:
[1] = target: Tyrosine-protein kinase Tec (Homo sapiens) (UniProt P42680); assay: Binding affinity to wild-type human partial length TEC (L341 to D620 residues) expressed in bacterial expression system assessed as residual binding level at 1 uM by Kinomescan method relative to control
[2] = target: Wee1-like protein kinase 2 (Homo sapiens) (UniProt P0C1S8); assay: Binding affinity to wild-type human partial length WEE2 (M204 to K492 residues) expressed in bacterial expression system assessed as residual binding level at 1 uM by Kinomescan method relative to control
[3] = target: Serine/threonine-protein kinase Chk1 (Homo sapiens) (UniProt O14757); assay: Binding affinity to wild-type human partial length CHEK1 (M1 to G289 residues) expressed in bacterial expression system assessed as residual binding level at 1 uM by Kinomescan method relative to control
[4] = target: Tyrosine-protein kinase Fes/Fps (Homo sapiens) (UniProt P07332); assay: Binding affinity to wild-type human partial length FES (I527 to R822 residues) expressed in bacterial expression system assessed as residual binding level at 1 uM by Kinomescan method relative to control
[5] = target: Serine/threonine-protein kinase ULK2 (Homo sapiens) (UniProt Q8IYT8); assay: Binding affinity to wild-type human partial length ULK2 (M1 to S301 residues) expressed in mammalian expression system assessed as residual binding level at 1 uM by Kinomescan method relative to control
In short: (§1)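 KINOMEscan competition binding against a panel of 468 purified kinases/mutants, compound tested at 1 μM; readout is relative binding activity versus control.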

[6] = test system: Phosphatidylinositol 4,5-bisphosphate 3-kinase catalytic subunit alpha isoform (Homo sapiens), P42336 [Q546K]; assay: Binding affinity to human partial length PIK3CA Q546K mutant (R108 to N1068 residues) expressed in mammalian expression system assessed as residual binding level at 1 uM by Kinomescan method relative to control
In short: (§2)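 Kinome-wide single-concentration binding screen (KINOMEscan) at 1 μM against a panel of 468 purified kinases and mutants. Read-out is relative binding of each kinase compared with control. Selectivity across the panel was summarised as an S(10) score.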

[7] = target: Serine/threonine-protein kinase WNK4 (Homo sapiens) (UniProt Q96J92); assay: Binding affinity to wild-type human partial length WNK4 (A31 to D461 residues) expressed in mammalian expression system assessed as residual binding level at 1 uM by Kinomescan method relative to control
[8] = test system: Receptor-type tyrosine-protein kinase FLT3 (Homo sapiens), P36888 [UNDEFINED MUTATION]; assay: Binding affinity to human partial length FLT3 ITD/F691L double mutant expressed in bacterial expression system assessed as residual binding level at 1 uM by Kinomescan method relative to control; in short: as §2
[9] = target: Casein kinase I isoform gamma-1 (Homo sapiens) (UniProt Q9HCP0); assay: Binding affinity to wild-type human partial length CSNK1G1 (T15 to S353 residues) expressed in bacterial expression system assessed as residual binding level at 1 uM by Kinomescan method relative to control
[10] = test system: NCI-H1703; assay: Induction of apoptosis in human NCI-H1703 cells assessed as cleaved caspase3 expression level at 0.3 to 10 uM after 72 hrs by Western blot analysis; type: functional, cell-based
In short: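 Cells exposed to compound or DMSO for the stated periods, then lysed and immunoblotted for PARP and caspase-3 cleavage, with β-actin as loading control. NCI-H1703 stimulation used PDGF AA at 100 ng/mL.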

[11] = test system: Proto-oncogene tyrosine-protein kinase receptor Ret (Homo sapiens), P07949 [V804L]; assay: Binding affinity to human partial length RET V804L mutant (E713 to D1014 residues) expressed in bacterial expression system assessed as residual binding level at 1 uM by Kinomescan method relative to control; in short: as §2
[12] = target: Protein kinase C theta type (Homo sapiens) (UniProt Q04759); assay: Binding affinity to wild-type human partial length PRKCQ (L350 to S706 residues) expressed in bacterial expression system assessed as residual binding level at 1 uM by Kinomescan method relative to control; in short: as §1
[13] = target: Ribosomal protein S6 kinase alpha-6 (Homo sapiens) (UniProt Q9UK32); assay: Binding affinity to wild-type human partial length N-terminal RSK4 kinase domain 1 (M1 to E397 residues) expressed in mammalian expression system assessed as residual binding level at 1 uM by Kinomescan method relative to control
[14] = target: BMP-2-inducible protein kinase (Homo sapiens) (UniProt Q9NSY1); assay: Binding affinity to wild-type human partial length BIKE (S34 to N329 residues) expressed in bacterial expression system assessed as residual binding level at 1 uM by Kinomescan method relative to control
In short: (§3)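 Single-concentration KINOMEscan (DiscoverX) binding screen at 1 μM against a panel of 468 purified kinases and mutants. The read-out is binding relative to control.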

[15] = AUC (0 to t) in Sprague-Dawley rat at 1 mg/kg, iv; type: ADME, organism-based; conditions: in vivo
In short: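 Male Sprague-Dawley rats (6–8 weeks) fasted overnight, dosed IV or orally; compound dissolved in 5% DMSO/40% PEG400/55% saline (dosing solution 1 mg/mL). Blood (~0.2 mL) from jugular vein into heparin; IV sampling 1 min–8 h, oral 5 min–24 h. Plasma separated by centrifugation at 2–8 °C, stored at −80 °C until analysis.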

[16] = target: Ephrin type-A receptor 3 (Homo sapiens) (UniProt P29320); assay: Binding affinity to wild-type human partial length EPHA3 (D604 to K889 residues) expressed in bacterial expression system assessed as residual binding level at 1 uM by Kinomescan method relative to control
In short: (§4)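 Kinome-wide competition binding screen against a panel of 468 purified kinases/mutants, with the test compound at a single concentration of 1 μM. Read-out is the relative binding activity of each kinase in the presence of compound.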

[17] = target: Calcium/calmodulin-dependent protein kinase type II subunit gamma (Homo sapiens) (UniProt Q13555); assay: Binding affinity to wild-type human partial length CAMK2G (R9 to A303 residues) expressed in bacterial expression system assessed as residual binding level at 1 uM by Kinomescan method relative to control
[18] = target: Mitogen-activated protein kinase 6 (Homo sapiens) (UniProt Q16659); assay: Binding affinity to wild-type human partial length ERK3 (M1 to P413 residues) expressed in bacterial expression system assessed as residual binding level at 1 uM by Kinomescan method relative to control; in short: as §4
[19] = target: Serine/threonine-protein kinase WNK2 (Homo sapiens) (UniProt Q9Y3S1); assay: Binding affinity to wild-type human partial length WNK2 (V47 to D482 residues) expressed in mammalian expression system assessed as residual binding level at 1 uM by Kinomescan method relative to control
[20] = target: Serine/threonine-protein kinase B-raf (Homo sapiens) (UniProt P15056); assay: Binding affinity to wild-type human partial length BRAF (S429 to E741 residues) expressed in mammalian expression system assessed as residual binding level at 1 uM by Kinomescan method relative to control; in short: as §3
[21] = target: Ephrin type-A receptor 1 (Homo sapiens) (UniProt P21709); assay: Binding affinity to wild-type human partial length EPHA1 (V588 to I913 residues) expressed in bacterial expression system assessed as residual binding level at 1 uM by Kinomescan method relative to control
Sequence of Ephrin type-A receptor 1 (Homo sapiens) (P21709 whole entry, the tested form may be a part): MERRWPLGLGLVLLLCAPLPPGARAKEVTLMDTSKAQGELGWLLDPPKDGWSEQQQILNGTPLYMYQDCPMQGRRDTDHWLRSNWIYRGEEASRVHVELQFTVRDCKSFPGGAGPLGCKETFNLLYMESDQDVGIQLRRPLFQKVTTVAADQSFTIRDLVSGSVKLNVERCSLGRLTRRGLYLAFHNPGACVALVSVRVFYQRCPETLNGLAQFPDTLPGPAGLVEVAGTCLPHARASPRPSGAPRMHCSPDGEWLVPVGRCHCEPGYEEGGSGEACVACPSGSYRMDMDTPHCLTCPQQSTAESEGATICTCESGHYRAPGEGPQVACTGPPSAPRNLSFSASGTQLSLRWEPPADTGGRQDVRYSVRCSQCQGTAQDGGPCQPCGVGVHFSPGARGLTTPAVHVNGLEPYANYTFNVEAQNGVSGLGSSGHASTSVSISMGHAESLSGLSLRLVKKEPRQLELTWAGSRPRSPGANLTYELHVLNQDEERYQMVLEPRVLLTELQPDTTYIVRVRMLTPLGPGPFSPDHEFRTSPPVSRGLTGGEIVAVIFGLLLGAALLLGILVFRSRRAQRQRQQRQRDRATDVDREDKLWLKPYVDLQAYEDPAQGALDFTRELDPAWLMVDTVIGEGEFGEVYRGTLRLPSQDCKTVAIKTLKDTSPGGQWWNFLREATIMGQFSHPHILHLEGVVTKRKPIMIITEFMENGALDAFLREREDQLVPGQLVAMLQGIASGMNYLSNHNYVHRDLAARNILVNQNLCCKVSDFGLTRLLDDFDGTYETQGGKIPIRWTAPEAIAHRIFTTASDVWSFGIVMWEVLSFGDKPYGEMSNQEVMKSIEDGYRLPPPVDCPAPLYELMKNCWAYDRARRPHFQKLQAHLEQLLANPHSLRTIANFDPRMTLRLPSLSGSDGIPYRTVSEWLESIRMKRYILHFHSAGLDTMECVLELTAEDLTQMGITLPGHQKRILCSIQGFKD

Sequence of Tyrosine-protein kinase Fes/Fps (Homo sapiens) (P07332 whole entry, the tested form may be a part): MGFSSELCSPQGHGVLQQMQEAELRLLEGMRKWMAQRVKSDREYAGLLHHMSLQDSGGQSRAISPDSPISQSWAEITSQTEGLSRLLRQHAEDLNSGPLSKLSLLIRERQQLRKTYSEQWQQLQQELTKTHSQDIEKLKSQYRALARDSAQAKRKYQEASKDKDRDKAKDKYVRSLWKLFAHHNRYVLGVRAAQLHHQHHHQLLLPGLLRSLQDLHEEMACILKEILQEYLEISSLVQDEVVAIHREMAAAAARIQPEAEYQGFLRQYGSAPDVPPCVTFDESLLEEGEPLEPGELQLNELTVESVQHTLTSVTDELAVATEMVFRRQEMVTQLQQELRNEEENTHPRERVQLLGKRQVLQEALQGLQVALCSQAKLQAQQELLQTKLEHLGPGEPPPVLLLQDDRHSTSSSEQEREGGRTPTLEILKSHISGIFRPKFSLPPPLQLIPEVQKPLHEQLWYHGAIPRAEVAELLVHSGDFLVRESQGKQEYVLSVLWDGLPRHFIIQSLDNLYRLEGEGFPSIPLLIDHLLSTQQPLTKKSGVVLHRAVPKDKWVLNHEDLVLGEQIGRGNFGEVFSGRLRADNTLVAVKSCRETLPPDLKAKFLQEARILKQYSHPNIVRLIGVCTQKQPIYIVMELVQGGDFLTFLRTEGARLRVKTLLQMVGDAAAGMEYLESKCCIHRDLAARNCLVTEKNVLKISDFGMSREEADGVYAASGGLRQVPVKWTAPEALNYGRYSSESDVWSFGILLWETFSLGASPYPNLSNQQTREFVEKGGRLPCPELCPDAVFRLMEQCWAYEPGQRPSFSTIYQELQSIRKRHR
Sequence of Proto-oncogene tyrosine-protein kinase receptor Ret (Homo sapiens), P07949 [V804L] (P07949 whole entry V804L, the tested form may be a part): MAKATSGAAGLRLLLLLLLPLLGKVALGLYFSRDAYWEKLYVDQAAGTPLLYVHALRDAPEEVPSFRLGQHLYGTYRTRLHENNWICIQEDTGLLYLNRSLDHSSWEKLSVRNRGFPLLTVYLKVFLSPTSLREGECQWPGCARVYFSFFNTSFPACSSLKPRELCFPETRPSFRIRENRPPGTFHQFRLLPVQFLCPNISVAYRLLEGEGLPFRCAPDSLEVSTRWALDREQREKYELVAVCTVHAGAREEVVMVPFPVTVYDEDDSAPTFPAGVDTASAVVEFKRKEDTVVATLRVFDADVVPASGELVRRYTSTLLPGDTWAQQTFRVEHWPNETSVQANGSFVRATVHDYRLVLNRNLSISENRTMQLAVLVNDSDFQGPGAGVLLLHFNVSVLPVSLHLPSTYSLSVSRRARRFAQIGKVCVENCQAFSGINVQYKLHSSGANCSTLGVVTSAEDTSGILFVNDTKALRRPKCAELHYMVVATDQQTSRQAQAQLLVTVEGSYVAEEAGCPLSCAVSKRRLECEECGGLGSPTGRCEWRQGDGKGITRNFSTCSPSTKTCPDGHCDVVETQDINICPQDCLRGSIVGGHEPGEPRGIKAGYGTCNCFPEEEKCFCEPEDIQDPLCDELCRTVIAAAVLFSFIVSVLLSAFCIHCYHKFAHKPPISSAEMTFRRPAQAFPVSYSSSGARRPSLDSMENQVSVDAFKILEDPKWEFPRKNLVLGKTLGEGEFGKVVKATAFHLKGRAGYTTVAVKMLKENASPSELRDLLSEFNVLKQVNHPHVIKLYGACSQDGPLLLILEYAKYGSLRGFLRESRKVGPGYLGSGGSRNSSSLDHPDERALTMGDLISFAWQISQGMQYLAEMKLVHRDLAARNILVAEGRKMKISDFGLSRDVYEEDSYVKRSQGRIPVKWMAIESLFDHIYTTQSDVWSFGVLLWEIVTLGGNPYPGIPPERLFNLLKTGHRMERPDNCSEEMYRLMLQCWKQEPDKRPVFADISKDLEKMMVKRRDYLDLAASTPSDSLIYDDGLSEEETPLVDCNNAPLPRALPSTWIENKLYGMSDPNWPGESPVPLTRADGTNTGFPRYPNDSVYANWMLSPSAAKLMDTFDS
Sequence of Ribosomal protein S6 kinase alpha-6 (Homo sapiens) (Q9UK32 whole entry, the tested form may be a part): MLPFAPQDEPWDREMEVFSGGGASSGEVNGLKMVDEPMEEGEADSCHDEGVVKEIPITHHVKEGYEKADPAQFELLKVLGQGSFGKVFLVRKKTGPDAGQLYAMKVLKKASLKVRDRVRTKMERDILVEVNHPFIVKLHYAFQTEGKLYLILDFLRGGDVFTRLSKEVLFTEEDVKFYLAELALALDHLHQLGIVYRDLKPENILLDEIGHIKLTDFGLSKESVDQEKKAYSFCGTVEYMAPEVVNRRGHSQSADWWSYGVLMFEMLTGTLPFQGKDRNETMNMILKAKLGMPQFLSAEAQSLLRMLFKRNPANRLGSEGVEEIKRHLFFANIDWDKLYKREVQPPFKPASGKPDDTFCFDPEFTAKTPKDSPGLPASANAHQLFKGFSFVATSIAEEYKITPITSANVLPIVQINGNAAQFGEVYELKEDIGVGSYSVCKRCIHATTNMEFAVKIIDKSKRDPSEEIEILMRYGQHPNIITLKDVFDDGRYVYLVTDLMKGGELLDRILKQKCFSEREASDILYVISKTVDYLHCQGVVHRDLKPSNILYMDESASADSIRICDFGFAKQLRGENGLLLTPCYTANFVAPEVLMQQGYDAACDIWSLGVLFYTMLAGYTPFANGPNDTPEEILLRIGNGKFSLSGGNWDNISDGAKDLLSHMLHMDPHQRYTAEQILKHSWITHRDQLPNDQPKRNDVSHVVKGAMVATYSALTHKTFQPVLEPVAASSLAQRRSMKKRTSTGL
Sequence of Serine/threonine-protein kinase B-raf (Homo sapiens) (P15056 whole entry, the tested form may be a part): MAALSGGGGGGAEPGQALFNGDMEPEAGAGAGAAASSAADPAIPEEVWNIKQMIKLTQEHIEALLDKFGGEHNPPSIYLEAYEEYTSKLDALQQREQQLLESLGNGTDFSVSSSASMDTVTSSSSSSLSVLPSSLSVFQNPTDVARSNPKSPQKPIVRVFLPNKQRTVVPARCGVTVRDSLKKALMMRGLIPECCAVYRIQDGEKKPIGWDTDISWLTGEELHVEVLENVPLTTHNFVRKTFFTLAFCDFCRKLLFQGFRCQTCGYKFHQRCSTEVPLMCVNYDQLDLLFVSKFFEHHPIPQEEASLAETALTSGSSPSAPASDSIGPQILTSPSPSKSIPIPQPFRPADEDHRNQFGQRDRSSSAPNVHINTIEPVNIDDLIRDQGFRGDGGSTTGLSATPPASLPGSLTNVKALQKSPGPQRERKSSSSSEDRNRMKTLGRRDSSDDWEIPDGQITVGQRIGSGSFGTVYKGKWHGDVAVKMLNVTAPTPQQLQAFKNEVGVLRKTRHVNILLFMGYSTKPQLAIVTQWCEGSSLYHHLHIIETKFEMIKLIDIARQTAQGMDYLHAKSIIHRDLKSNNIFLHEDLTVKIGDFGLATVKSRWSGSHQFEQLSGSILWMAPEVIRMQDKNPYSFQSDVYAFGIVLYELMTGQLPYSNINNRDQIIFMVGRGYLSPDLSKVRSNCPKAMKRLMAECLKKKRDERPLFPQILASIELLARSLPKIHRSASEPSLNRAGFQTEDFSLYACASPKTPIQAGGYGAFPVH
Sequence of Casein kinase I isoform gamma-1 (Homo sapiens) (Q9HCP0 whole entry, looked up, the tested form may be a part, canonical isoform): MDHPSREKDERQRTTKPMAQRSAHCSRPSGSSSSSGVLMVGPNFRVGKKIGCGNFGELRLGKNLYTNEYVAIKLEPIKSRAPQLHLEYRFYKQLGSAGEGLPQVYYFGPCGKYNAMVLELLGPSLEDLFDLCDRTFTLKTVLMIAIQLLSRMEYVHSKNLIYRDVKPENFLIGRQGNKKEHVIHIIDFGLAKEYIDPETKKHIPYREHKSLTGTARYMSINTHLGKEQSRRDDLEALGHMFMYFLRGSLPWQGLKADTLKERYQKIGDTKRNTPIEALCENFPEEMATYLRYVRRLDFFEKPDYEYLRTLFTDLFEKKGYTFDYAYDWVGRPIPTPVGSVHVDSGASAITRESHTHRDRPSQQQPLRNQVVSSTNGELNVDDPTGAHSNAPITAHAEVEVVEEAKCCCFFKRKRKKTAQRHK

## Cc1ccc(NC(=O)c2ccc(CN(CCN(C)C)C(=O)c3cccnc3)cc2)cc1Nc1nccc(-c2cccnc2)n1
[1]
  Activity: 100%
[2]
  Activity: 96%
[3]
  Activity: 100%
[4]
  Activity: 85%
[5]
  Activity: 84%
[6]
  Activity: 90%
[7]
  Activity: 100%
[8]
  Activity: 100%
[9]
  Activity: 90%
[10]
  Activity: inactive
[11]
  Activity: 97%
[12]
  Activity: 83%
[13]
  Activity: 100%
[14]
  Activity: 99%
[15]
  AUC(0-t): 528 ng·h/mL
[16]
  Activity: 89%
[17]
  Activity: 93%
[18]
  Activity: 94%
[19]
  Activity: 100%
[20]
  Activity: 88%
[21]
  Activity: 100%
